For data set [1], the target named is Serine/threonine-protein kinase WNK1 (Homo sapiens) (UniProt Q9H4A3). Kind of data set: Binding affinity to wild-type human partial length WNK1 (Q194 to A490 residues) expressed in mammalian expression system assessed as residual binding level at 1 uM by Kinomescan method relative to control.
In data set [2] the target is NT-3 growth factor receptor (Homo sapiens) (UniProt Q16288). Kind of data set: Binding affinity to wild-type human partial length TRKC (Q531 to G825 residues) expressed in mammalian expression system assessed as residual binding level at 1 uM by Kinomescan method relative to control.
Data set [3] is described as follows: Drug uptake in mouse lung at 10 mg/kg, po after 8 hrs. The data set is classed as ADME, organism-based. The conditions noted are these: read-out: Drug uptake.
Data set [4] addresses Ephrin type-B receptor 2 (Homo sapiens) (UniProt P29323). Kind of data set: Binding affinity to wild-type human partial length EPHB2 (I597 to L902 residues) expressed in bacterial expression system assessed as residual binding level at 1 uM by Kinomescan method relative to control.
The target in data set [5] is Serine/threonine-protein kinase TAO1 (Homo sapiens) (UniProt Q7L7X3). The data set is described as follows: Binding affinity to wild-type human partial length TAOK1 (M1 to A320 residues) expressed in mammalian expression system assessed as residual binding level at 1 uM by Kinomescan method relative to control.
Sequence of Serine/threonine-protein kinase TAO1 (Homo sapiens) (Q7L7X3 whole entry, the tested form may be a part): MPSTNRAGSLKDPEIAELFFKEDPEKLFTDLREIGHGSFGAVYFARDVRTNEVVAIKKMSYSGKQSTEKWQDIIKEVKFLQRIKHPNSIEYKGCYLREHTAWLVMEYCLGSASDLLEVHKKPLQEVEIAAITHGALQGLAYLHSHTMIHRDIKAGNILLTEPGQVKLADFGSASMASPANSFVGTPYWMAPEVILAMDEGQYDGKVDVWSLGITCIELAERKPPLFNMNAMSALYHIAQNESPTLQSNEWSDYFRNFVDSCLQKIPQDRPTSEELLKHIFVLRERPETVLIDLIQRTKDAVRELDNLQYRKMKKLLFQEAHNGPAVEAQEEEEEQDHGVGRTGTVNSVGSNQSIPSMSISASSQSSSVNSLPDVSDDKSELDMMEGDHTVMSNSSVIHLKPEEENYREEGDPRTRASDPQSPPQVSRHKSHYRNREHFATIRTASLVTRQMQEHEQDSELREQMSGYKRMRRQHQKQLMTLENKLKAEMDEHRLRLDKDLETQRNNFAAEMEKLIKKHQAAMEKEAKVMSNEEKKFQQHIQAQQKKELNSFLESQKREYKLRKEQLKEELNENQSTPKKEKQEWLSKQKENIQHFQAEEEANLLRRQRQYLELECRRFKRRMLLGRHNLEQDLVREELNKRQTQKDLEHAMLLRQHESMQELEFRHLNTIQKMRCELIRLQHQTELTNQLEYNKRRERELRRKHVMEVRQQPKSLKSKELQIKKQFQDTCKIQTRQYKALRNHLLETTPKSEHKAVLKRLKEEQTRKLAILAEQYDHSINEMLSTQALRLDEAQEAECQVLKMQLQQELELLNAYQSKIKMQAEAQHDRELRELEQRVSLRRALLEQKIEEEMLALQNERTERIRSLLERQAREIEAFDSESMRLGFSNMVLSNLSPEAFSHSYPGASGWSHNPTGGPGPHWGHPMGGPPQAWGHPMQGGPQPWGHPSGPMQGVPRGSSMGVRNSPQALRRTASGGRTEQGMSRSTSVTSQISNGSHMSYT
The target of data set [6] is Mitogen-activated protein kinase 13 (Homo sapiens) (UniProt O15264). Kind of data set: Binding affinity to wild-type human full length p38-delta (M1 to L365 residues) expressed in bacterial expression system assessed as residual binding level at 1 uM by Kinomescan method relative to control.
In data set [7] the target is Serine/threonine-protein kinase PLK2 (Homo sapiens) (UniProt Q9NYY3). Kind of data set: Binding affinity to wild-type human partial length PLK2 (H58 to F354 residues) expressed in mammalian expression system assessed as residual binding level at 1 uM by Kinomescan method relative to control.
Data set [8] has as its target Receptor-interacting serine/threonine-protein kinase 4 (Homo sapiens) (UniProt P57078). Kind of data set: Binding affinity to wild-type human partial length RIPK4 (M1 to V303 residues) expressed in mammalian expression system assessed as residual binding level at 1 uM by Kinomescan method relative to control.
Data set [9] concerns the target Ephrin type-A receptor 6 (Homo sapiens) (UniProt Q9UF33). The data set is described as follows: Binding affinity to wild-type human partial length EPHA6 (Y700 to E1046 residues) expressed in bacterial expression system assessed as residual binding level at 1 uM by Kinomescan method relative to control.
Data set [10] has as its target cGMP-dependent protein kinase 2 (Homo sapiens) (UniProt Q13237). The data set is described as follows: Binding affinity to wild-type human partial length PRKG2 (S422 to F762 residues) expressed in mammalian expression system assessed as residual binding level at 1 uM by Kinomescan method relative to control.
Data set [11] deals with Mitogen-activated protein kinase kinase kinase 9 (Homo sapiens) (UniProt P80192). Kind of data set: Binding affinity to wild-type human partial length MLK1 (V88 to W426 residues) expressed in bacterial expression system assessed as residual binding level at 1 uM by Kinomescan method relative to control.
The target of data set [12] is CDK4/Cyclin D3 (Homo sapiens) (UniProt P11802+P30281). Kind of data set: Binding affinity to wild-type human full length CDK4/cyclinD3 (M1 to E303 residues) expressed in mammalian expression system assessed as residual binding level at 1 uM by Kinomescan method relative to control.
The target in data set [13] is Ribosomal protein S6 kinase alpha-3 (Homo sapiens) (UniProt P51812). The data set is described as follows: Binding affinity to wild-type human partial length N-terminal RSK2 kinase domain 1 (M1 to D394 residues) expressed in mammalian expression system assessed as residual binding level at 1 uM by Kinomescan method relative to control.
For data set [14], the target named is Phosphatidylinositol 5-phosphate 4-kinase type-2 beta (Homo sapiens) (UniProt P78356). Kind of data set: Binding affinity to wild-type human full length PIP5K2B (M1 to T416 residues) expressed in bacterial expression system assessed as residual binding level at 1 uM by Kinomescan method relative to control. A digest of the protocol:
(§1)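 Single-point kinome-wide KINOMEscan binding panel, test compound at 1 μM, run by the provider's standard protocol.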

Data set [15] has as its system Receptor-type tyrosine-protein kinase FLT3 (Homo sapiens), P36888 [D835Y]. The data set is described as follows: Binding affinity to human partial length FLT3 D835Y mutant (Q580 to Y969 residues) expressed in bacterial expression system assessed as residual binding level at 1 uM by Kinomescan method relative to control. A digest of the protocol:
(§2)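 Kinome-wide selectivity panel run by the KINOMEscan method, with the test compound at a single concentration of 1 μM. Wild-type and mutant kinases were profiled in the same screen.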

Data set [16] concerns Receptor-type tyrosine-protein kinase FLT3 (Homo sapiens), P36888 [UNDEFINED MUTATION]. Kind of data set: Binding affinity to human partial length FLT3 ITD mutant expressed in bacterial expression system assessed as residual binding level at 1 uM by Kinomescan method relative to control. A digest of the protocol:
as §2

For data set [17], the target named is Serine/threonine-protein kinase NLK (Homo sapiens) (UniProt Q9UBE8). Kind of data set: Binding affinity to wild-type human full length NLK (M13 to E527 residues) expressed in bacterial expression system assessed as residual binding level at 1 uM by Kinomescan method relative to control. A digest of the protocol:
as §1

Data set [18] has as its target cAMP-dependent protein kinase catalytic subunit PRKX (Homo sapiens) (UniProt P51817). Kind of data set: Binding affinity to wild-type human partial length PRKX (M1 to F358 residues) expressed in bacterial expression system assessed as residual binding level at 1 uM by Kinomescan method relative to control.
Data set [19] concerns the target Calcium/calmodulin-dependent protein kinase type II subunit beta (Homo sapiens) (UniProt Q13554). Kind of data set: Binding affinity to wild-type human partial length CAMK2B (M1 to Q380 residues) expressed in bacterial expression system assessed as residual binding level at 1 uM by Kinomescan method relative to control.
The target in data set [20] is Mitogen-activated protein kinase 3 (Homo sapiens) (UniProt P27361). Kind of data set: Binding affinity to wild-type human full length ERK1 (M1 to P379 residues) expressed in bacterial expression system assessed as residual binding level at 1 uM by Kinomescan method relative to control. A digest of the protocol:
as §1

In data set [21] the target is Tyrosine-protein kinase JAK3 (Homo sapiens) (UniProt P52333). The data set is described as follows: Binding affinity to wild-type human partial length JAK3 JH1 catalytic domain (I781 to S1124 residues) expressed in mammalian expression system assessed as residual binding level at 1 uM by Kinomescan method relative to control.
The target of data set [22] is Cyclin-dependent kinase-like 1 (Homo sapiens) (UniProt Q00532). The data set is described as follows: Binding affinity to wild-type human full length CDKL1 (M1 to I358 residues) expressed in mammalian expression system assessed as residual binding level at 1 uM by Kinomescan method relative to control.
Sequence of Cyclin-dependent kinase-like 1 (Homo sapiens) (Q00532 whole entry, the tested form may be a part): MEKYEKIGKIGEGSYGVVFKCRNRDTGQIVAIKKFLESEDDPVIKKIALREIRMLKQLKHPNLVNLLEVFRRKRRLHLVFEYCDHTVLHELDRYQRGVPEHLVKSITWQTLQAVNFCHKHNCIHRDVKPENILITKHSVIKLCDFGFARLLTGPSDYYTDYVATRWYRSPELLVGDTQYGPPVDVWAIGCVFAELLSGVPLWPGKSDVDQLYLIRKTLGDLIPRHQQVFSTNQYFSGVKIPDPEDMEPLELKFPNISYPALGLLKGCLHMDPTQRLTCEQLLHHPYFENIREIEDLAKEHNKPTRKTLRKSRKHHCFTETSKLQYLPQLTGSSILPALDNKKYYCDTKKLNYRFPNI
Data set [23] has as its target BMP-2-inducible protein kinase (Homo sapiens) (UniProt Q9NSY1). The data set is described as follows: Binding affinity to wild-type human partial length BIKE (S34 to N329 residues) expressed in bacterial expression system assessed as residual binding level at 1 uM by Kinomescan method relative to control.
The target in data set [24] is Tyrosine-protein kinase HCK (Homo sapiens) (UniProt P08631). Kind of data set: Binding affinity to wild-type human full length HCK (M22 to P526 residues) expressed in bacterial expression system assessed as residual binding level at 1 uM by Kinomescan method relative to control. A digest of the protocol:
as §1

Sequence of cGMP-dependent protein kinase 2 (Homo sapiens) (Q13237 whole entry, the tested form may be a part): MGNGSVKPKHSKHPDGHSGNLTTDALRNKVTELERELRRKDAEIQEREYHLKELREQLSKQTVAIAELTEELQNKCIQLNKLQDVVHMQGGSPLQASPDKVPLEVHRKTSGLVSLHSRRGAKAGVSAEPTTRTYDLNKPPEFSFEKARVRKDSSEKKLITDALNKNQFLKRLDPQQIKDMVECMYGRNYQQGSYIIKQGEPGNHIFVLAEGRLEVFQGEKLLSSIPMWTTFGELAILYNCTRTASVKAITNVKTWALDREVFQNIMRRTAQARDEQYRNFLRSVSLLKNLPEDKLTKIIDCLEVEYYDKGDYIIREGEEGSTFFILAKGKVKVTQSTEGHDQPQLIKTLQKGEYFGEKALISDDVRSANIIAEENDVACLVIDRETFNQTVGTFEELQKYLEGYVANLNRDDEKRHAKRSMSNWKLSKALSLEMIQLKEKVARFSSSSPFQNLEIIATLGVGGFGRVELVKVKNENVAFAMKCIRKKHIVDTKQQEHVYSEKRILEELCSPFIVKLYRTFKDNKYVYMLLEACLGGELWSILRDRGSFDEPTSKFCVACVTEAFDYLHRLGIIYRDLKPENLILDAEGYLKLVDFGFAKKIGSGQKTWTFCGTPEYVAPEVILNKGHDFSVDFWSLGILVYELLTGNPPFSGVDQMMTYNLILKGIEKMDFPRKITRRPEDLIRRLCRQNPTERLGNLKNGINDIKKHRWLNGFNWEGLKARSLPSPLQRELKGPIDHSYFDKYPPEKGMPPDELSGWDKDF
Sequence of Serine/threonine-protein kinase NLK (Homo sapiens) (Q9UBE8 whole entry, the tested form may be a part): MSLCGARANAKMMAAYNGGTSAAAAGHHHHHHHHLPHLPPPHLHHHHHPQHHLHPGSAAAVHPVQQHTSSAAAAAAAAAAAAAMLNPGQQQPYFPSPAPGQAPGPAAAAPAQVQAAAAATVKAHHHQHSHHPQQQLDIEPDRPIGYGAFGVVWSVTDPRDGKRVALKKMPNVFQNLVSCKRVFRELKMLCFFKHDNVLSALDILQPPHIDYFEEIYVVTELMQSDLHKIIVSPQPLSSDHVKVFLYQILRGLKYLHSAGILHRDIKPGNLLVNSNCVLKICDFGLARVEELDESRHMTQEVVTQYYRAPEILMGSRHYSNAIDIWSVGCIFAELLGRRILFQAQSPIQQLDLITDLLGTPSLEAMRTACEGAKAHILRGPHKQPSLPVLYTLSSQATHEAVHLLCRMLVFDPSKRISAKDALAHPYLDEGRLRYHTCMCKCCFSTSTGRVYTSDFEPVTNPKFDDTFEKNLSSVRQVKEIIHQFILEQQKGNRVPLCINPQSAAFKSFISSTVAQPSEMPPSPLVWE
Sequence of Ephrin type-B receptor 2 (Homo sapiens) (P29323 whole entry, the tested form may be a part): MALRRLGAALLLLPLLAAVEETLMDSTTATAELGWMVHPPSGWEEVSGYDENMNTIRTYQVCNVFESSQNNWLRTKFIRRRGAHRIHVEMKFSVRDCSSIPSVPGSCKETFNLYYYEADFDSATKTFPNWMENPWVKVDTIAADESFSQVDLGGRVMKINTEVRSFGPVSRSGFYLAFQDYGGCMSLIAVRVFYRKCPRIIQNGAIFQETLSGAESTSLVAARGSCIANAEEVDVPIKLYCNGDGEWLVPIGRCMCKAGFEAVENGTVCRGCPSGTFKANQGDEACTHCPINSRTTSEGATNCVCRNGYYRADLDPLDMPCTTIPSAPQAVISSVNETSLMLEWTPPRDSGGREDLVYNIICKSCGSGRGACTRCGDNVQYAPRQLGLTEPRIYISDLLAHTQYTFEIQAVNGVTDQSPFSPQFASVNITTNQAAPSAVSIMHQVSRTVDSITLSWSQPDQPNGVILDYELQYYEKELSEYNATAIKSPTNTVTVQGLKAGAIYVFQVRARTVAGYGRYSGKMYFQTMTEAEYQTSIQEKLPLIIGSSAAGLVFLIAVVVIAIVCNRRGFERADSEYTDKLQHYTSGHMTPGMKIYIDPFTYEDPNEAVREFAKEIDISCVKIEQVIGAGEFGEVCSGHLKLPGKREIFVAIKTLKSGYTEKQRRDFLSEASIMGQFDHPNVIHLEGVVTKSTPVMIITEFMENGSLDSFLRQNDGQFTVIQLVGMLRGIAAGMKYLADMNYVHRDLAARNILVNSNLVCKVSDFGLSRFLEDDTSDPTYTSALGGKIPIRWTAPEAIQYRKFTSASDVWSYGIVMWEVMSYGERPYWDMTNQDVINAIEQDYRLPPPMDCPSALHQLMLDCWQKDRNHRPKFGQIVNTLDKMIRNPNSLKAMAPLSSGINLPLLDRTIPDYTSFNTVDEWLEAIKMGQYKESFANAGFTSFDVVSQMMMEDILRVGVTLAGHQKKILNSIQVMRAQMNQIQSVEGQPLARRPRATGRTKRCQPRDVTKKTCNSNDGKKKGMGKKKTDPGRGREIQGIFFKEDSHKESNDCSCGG
Sequence of Calcium/calmodulin-dependent protein kinase type II subunit beta (Homo sapiens) (Q13554 whole entry, the tested form may be a part): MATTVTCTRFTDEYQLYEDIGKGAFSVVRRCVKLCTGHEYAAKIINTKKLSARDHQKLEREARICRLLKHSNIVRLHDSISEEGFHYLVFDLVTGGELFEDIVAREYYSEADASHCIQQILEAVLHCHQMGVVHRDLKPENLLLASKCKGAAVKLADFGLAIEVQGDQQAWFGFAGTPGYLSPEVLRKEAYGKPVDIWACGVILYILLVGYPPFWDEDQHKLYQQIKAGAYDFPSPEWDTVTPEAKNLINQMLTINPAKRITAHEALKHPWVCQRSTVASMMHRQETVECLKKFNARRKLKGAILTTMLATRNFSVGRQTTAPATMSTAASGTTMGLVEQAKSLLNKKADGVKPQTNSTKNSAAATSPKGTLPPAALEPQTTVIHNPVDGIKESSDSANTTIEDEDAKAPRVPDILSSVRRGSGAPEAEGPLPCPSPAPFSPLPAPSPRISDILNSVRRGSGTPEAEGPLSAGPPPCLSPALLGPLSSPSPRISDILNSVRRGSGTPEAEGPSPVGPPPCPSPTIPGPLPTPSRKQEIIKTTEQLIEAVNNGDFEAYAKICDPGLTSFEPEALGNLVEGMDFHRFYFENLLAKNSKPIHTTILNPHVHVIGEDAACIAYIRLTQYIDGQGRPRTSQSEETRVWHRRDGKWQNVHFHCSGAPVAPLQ
Sequence of Mitogen-activated protein kinase 3 (Homo sapiens) (P27361 whole entry, the tested form may be a part): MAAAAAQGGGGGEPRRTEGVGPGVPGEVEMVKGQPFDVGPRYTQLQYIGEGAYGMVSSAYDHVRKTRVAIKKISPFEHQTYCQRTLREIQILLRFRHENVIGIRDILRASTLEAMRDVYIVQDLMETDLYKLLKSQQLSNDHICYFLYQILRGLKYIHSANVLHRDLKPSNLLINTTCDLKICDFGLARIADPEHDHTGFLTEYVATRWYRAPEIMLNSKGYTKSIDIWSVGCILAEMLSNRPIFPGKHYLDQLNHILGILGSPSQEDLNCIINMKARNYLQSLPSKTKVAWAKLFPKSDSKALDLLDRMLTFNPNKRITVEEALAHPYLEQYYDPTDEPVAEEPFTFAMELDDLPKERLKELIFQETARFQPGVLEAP

For `C=CC(=O)Nc1cc(Nc2ncc(Cl)c(Nc3ccccc3S(=O)(=O)C(C)C)n2)c(OC)cc1N(C)CCN(C)C`, the Activity in data set [1] was found to be 100%; in data set [2] it was 85%; in data set [4], 61%; in data set [5], 0.45%; in data set [6], 100%; in data set [7] it was 87%. In addition, the Activity was 72% in data set [8]; 49% in data set [9]; 79% in data set [10]; 39% in data set [11]; 55% in data set [12]; 1.7% in data set [13]. Further, the Activity in [14] was 55%; in data set [15] it was 3.6%; in data set [16] it was 7.6%; in data set [17] it was 55%; in data set [18], 100%; in data set [19] it was 48%. Also, the Activity in [20] worked out at 77%; in data set [21], 0%; in [22], 58%; in [23], 92%; in data set [24], 49%. In addition, the concentration at 8 h in [3] was determined as 740 nM.

Values taken from ChEMBL document CHEMBL4382192, “Discovery of a potent dual ALK and EGFR T790M inhibitor” (Eur J Med Chem, 2017).
